Converted amounts (≈) assume the structure as drawn.
How the values were obtained:
[1] = Distribution coefficient between octanol and sodium phosphate buffer, logD of the compound in pH 7.4 buffer by LC-MS/MS-based shake flask method
[2] = target: T1, Arachidonate 5-lipoxygenase-activating protein (Homo sapiens, UniProt P20292); test: Inhibition of [3H]MK0591 binding to human FLAP expressed in […] cell membranes measured after 60 to 80 mins by scintillation counting method
T1 sequence (P20292 whole entry): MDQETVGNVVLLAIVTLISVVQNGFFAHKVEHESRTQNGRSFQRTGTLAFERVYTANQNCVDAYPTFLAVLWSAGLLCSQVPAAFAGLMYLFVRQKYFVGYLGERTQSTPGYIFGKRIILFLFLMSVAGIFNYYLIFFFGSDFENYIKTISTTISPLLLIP

[3] = target: T2, Arachidonate 5-lipoxygenase-activating protein (Homo sapiens) (UniProt P20292); test: (§1) Inhibition of FLAP in human whole blood assessed as reduction in calcium ionophore-stimulated LTB4 production preincubated for 4 hrs followed by calcium ionophore stimulation and measured after 20 mins by EIA; assay type: tissue-based
T2 sequence (whole entry): T1 sequence (P20292 whole entry)

[4] = target: T1, Arachidonate 5-lipoxygenase-activating protein; test: as §1; assay type: tissue-based
[5] = target: Cytochrome P450 1A2 (Homo sapiens, UniProt P05177); test: Inhibition of recombinant human CYP1A2 assessed as maximum reduction in metabolite formation using coumarin based substrate by fluorescence assay; assay type: ADME
[6] = Intrinsic clearance in cryopreserved human hepatocytes assessed as per million cells at 1 uM measured up to 60 mins by LC-MS/MS analysis; assay type: ADME, cell-based, Hepatocyte; details: read-out: CLH
[7] = Apparent permeability across apical to basolateral side in human Caco2 cells; details: Caco-2
[8] = target: hERG (KCNH2) (Homo sapiens, UniProt Q12809); test: Inhibition of human ERG at 10 uM high-throughput electrophysiology assay relative to control
[9] = physchem; details: phosphate buffer, pH 7.4
[10] = tested on: Homo sapiens; test: Suppression of calcium ionophore-stimulated LTB4 production in CAD patient whole blood at 100 mg administered daily during phase 2 study for 12 weeks by ELISA relative to baseline; assay type: functional
[11] = target: T2, Arachidonate 5-lipoxygenase-activating protein (Homo sapiens); test: (§2) Inhibition of FLAP in human whole blood assessed as reduction in calcium ionophore-stimulated LTB4 production preincubated for 30 mins followed by calcium ionophore stimulation and measured after 20 mins by EIA; assay type: tissue-based
[12] = target: T1, Arachidonate 5-lipoxygenase-activating protein; test: as §2; assay type: tissue-based
[13] = Genotoxicity in Salmonella typhimurium by Ames test; assay type: toxicity; details: salmonella enterica subsp. enterica serovar typhimurium
Outline: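 Two-strain Salmonella Ames test, with and without metabolic activation by rat liver S9 fraction; applied to amino pyrazole building blocks present in the series.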

[14] = target: Cytochrome P450 2C9 (Homo sapiens, UniProt P11712); test: Inhibition of recombinant human CYP2C9 expressed in Escherichia coli assessed as maximum reduction in metabolite formation using coumarin based substrate by fluorescence assay; assay type: ADME
Cytochrome P450 2C9, sequence (P11712 whole entry): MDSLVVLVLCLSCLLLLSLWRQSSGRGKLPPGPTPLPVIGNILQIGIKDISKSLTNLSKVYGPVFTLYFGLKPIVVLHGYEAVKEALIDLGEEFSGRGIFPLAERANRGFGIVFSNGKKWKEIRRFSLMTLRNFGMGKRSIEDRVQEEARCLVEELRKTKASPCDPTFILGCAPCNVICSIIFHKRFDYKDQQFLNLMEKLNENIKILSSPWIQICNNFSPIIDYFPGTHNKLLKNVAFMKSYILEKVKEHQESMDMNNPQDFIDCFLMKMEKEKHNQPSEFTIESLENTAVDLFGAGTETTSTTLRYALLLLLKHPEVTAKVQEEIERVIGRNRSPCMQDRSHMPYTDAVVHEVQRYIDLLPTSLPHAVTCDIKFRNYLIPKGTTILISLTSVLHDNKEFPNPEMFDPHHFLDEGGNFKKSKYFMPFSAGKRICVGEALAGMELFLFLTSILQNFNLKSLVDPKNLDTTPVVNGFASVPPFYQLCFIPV

hERG (KCNH2), sequence (Q12809 whole entry): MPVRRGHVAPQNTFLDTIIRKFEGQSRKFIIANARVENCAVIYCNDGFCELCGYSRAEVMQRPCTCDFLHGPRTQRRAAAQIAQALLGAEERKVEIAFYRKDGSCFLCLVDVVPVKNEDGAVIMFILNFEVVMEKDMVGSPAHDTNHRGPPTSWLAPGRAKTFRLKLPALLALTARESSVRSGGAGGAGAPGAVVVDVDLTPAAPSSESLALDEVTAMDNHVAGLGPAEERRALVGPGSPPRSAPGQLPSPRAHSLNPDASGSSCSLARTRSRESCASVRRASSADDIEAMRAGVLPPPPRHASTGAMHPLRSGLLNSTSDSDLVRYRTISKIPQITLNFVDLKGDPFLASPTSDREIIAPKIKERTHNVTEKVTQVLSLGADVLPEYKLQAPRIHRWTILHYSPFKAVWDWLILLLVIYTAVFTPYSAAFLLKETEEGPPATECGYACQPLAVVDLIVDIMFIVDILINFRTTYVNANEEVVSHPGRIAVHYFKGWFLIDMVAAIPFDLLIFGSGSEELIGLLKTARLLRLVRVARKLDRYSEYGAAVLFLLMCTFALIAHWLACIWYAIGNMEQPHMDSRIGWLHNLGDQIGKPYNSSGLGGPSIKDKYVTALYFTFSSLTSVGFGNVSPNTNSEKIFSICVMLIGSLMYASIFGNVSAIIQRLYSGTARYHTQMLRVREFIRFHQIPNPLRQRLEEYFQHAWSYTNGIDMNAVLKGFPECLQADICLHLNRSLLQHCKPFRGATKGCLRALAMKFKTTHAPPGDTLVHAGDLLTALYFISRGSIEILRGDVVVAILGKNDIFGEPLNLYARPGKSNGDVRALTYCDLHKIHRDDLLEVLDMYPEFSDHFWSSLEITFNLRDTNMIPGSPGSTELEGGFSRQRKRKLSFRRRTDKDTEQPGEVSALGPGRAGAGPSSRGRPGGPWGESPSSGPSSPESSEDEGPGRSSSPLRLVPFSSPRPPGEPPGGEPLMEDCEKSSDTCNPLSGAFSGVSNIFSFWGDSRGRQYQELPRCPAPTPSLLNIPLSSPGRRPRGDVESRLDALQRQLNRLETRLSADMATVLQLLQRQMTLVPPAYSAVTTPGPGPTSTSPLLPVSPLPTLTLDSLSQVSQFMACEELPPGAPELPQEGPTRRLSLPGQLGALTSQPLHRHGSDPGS
Cytochrome P450 1A2, sequence (P05177 whole entry): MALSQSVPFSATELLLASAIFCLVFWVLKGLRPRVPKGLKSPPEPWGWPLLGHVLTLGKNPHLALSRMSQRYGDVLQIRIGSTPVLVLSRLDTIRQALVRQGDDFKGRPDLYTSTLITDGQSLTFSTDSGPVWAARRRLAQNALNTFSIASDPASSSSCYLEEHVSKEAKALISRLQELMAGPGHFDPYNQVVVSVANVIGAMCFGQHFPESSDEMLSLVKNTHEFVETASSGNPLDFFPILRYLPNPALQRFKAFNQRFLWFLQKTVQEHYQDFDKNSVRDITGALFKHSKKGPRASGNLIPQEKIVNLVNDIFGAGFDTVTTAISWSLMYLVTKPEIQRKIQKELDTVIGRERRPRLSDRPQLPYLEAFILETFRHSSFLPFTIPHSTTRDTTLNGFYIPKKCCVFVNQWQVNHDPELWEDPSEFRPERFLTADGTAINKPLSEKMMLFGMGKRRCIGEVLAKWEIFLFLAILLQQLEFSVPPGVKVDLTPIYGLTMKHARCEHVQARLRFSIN

| Structure (SMILES) | logD [1] | IC50 [2] | fpIC50 [3] | IC50 [4] | IC50 [5] | hepatocyte CLint at 1 µM [6] | Papp A→B [7] | inhibition at 10 µM [8] | solubility at 24 h [9] | inhibition (INH) [10] | fpIC50 [11] | IC50 [12] | Activity [13] | IC50 [14] |
| --- | --- | --- | --- | --- | --- | --- | --- | --- | --- | --- | --- | --- | --- | --- |
| CC(C)(O)CNC(=O)c1cnc(NC(=O)[C@@H]2CCCC[C@H]2C(=O)c2ccc(-c3cc[nH]n3)cc2)cn1 (racemic) | 3.2 | 0.0158 µM | 8.3 | 0.1 µM | 10 µM | 4 µL/min/1e6 cells | 3 ×10⁻⁶ cm/s | 22% | 111 µM (≈ 54.5 µg/mL) |  |  |  |  |  |
| C[C@H](C#Cc1ccc(Cc2ccc(F)cc2)s1)N(O)C(N)=O [ATRELEUTON] |  |  |  |  |  |  |  |  |  | 80% |  |  |  |  |
| Cc1cc(-c2ccc(C(=O)[C@@H]3CCCC[C@H]3C(=O)Nc3cn(C)nc3C(F)F)cc2)n[nH]1 | 3.5 | 0.01 µM |  |  |  |  |  |  |  |  | 8.5 | 0.0631 µM | Toxic |  |
| Cc1cc(-c2ccc(C(=O)[C@@H]3CCCC[C@H]3C(=O)Nc3cn(C)nc3C#N)cc2)n[nH]1 | 3.5 |  |  |  |  | 6 µL/min/1e6 cells | 27 ×10⁻⁶ cm/s | 23% | 25 µM (≈ 10.4 µg/mL) |  | 8.5 |  | Non-Toxic | 7.94 µM |
